{"source": "paper PMC4536915", "about": "(Nature chemical biology, 2015)", "key": {"[1]": {"tested_on": "P. aeruginosa cells", "assay": "Killing kinetics", "assay_type": "cell-based, Pseudomonas aeruginosa", "settings": "37°C; linear regression after 1 hr lag"}, "[2]": {"tested_on": "P. aeruginosa PAO1", "assay": "MIC by broth microdilution, wild-type strain", "assay_type": "cell-based, Pseudomonas aeruginosa", "settings": "24 h, 37 °C; listed as F"}, "[3]": {"tested_on": "P. aeruginosa PAO1 MexABCDXY− (N150)", "assay": "MIC by broth microdilution, efflux-deficient strain", "assay_type": "cell-based, Pseudomonas aeruginosa", "settings": "24 h, 37 °C; listed as F"}, "[4]": {"tested_on": "P. aeruginosa PAO1", "assay": "In vitro post-antibiotic effect", "assay_type": "cell-based, Pseudomonas aeruginosa", "settings": "1 h exposure, 1:1000 dilution", "how_it_was_run": "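Drug removed by 1:1000 dilution into pre-warmed medium. Regrowth at 37 °C counted immediately and hourly for 8 h (detection limit 1 log10 CFU/mL). Triplicate independent occasions; mechanistic PD model fitted.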"}, "[5]": {"tested_on": "P. aeruginosa strain PAO1", "assay": "Neutropenic mouse thigh infection model, single dose time course", "assay_type": "in vivo, CD-1 mice", "settings": "resistance emergence test"}, "[6]": {"assay": "Plasma protein binding, equilibrium dialysis, mouse", "assay_type": "in vitro ADME", "settings": "50 μM"}, "[7]": {"assay": "Plasma protein binding, equilibrium dialysis, human", "assay_type": "in vitro ADME", "settings": "50 μM"}}, "note": "Values joined by “and” are separate entries in the source; they are usually repeats but may differ in a detail not shown here. Equal values may be shown once."}
{"molecule": "COc1ccc(-c2ccn(CC[C@](C)(C(=O)NO)S(C)(=O)=O)c(=O)c2)c(F)c1", "note": "[Compound 6]", "values": [{"measurement": "maximum killing rate", "setting": "[1]", "value": 2.8, "unit": "log10 CFU/hr"}, {"measurement": "P.ae MIC PAO1", "setting": "[2]", "value": "0.25 μg/ml and 0.61 μM"}, {"measurement": "P.ae MIC PAO1 MexABCDXY−", "setting": "[3]", "value": "0.0075 μg/ml and 0.018 μM"}, {"measurement": "PAE at 4x MIC", "setting": "[4]", "value": 1.26, "unit": "h"}, {"measurement": "PAE at 8x MIC", "setting": "[4]", "value": 1.67, "unit": "h"}, {"measurement": "PAE at 16x MIC", "setting": "[4]", "value": 1.93, "unit": "h"}, {"measurement": "CFU from 24 h timepoints on selective media (4× MIC)", "setting": "[5]", "value": "no CFU were obtained"}, {"measurement": "free fraction (fu)", "setting": "[6]", "value": 0.41}, {"measurement": "free fraction (fu)", "setting": "[7]", "value": 0.28}]}
